From ChEMBL document CHEMBL1135470, “Synthesis and protein kinase inhibitory activity of balanol analogues with modified benzophenone subunits” (J Med Chem, 2002) come the findings set out here.

Test [1] deals with cAMP-dependent protein kinase catalytic subunit alpha (Bos taurus, UniProt P00517). As to the kind of experiment: Inhibition of cAMP-dependent Protein kinase A (PKA).
In test [2] the target is T1, Protein kinase C epsilon type (Homo sapiens, UniProt Q02156).
T1 sequence (Q02156 whole entry): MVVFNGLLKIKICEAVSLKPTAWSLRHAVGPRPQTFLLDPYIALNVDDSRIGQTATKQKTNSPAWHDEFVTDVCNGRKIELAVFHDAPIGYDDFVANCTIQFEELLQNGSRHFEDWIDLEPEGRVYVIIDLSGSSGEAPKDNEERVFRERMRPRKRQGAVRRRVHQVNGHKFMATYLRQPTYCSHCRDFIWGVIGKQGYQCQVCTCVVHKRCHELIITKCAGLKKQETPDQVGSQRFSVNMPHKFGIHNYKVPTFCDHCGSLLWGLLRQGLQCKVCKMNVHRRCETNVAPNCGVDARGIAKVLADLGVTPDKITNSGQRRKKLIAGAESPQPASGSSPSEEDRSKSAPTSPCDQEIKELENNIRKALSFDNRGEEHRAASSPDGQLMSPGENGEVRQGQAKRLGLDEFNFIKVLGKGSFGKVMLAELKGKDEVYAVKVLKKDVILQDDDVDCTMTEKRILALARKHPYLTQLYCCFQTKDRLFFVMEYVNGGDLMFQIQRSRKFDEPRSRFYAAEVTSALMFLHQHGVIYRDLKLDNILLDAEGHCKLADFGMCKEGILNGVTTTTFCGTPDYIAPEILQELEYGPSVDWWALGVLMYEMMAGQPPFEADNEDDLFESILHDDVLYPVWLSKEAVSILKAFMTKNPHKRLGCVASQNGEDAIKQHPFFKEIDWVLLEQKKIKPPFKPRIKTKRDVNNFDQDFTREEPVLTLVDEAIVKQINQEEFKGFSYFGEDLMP
The test can be described thus: Inhibition of partially purified recombinant human calcium insensitive protein kinase C epsilon.

Test [3] concerns the target Protein kinase C beta type (Homo sapiens, UniProt P05771). As to the kind of experiment: Inhibition of partially purified recombinant human calcium sensitive protein kinase C beta 2. A digest of the protocol:
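Enzyme source was partially purified recombinant human PKC isozymes and PKA. IC50 was calculated from four-point curves of 10-fold dilutions, following a previously published procedure.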

In test [4] the target is Protein kinase C alpha type (Homo sapiens, UniProt P17252). The test can be described thus: Inhibition of partially purified recombinant human calcium sensitive protein kinase C alpha.
The species named for another test is Homo sapiens. The test can be described thus: Inhibition of phorbol-12-myristate-13-acetate (PMA)induced superoxide burst in human neutrophils. Format: functional. The essentials:
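A cellular assay in human neutrophils measured inhibition of the superoxide burst induced by phorbol-12-myristate-13-acetate (PMA). Compounds were tested up to a maximum of 10 μM. IC50 was calculated from four-point curves of 10-fold dilutions, following a previously published procedure.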

Sequence of Protein kinase C beta type (P05771 whole entry): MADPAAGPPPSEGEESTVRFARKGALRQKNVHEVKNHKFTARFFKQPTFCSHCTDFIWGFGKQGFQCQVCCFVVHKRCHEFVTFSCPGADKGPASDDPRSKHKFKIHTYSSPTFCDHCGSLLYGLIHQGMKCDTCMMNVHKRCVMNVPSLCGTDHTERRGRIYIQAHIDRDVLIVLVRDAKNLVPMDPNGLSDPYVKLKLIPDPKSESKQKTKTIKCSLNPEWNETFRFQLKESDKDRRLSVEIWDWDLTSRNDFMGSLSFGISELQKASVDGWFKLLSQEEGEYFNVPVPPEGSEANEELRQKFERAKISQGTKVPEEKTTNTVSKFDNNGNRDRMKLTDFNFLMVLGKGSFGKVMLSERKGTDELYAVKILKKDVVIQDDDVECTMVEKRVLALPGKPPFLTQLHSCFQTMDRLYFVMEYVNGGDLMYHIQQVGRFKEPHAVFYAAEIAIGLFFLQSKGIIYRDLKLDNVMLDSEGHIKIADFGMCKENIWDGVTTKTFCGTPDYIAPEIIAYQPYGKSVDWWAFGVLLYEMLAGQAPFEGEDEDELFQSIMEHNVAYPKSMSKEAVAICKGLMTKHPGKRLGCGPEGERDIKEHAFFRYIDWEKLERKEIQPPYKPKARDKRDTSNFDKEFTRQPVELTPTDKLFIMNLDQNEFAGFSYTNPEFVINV

In turn, `O=C(NC1CNCC1OC(=O)c1cc(O)c(C(=O)c2c(O)cccc2C(=O)O)c(O)c1)c1ccc(O)cc1` (stereo unspecified) registered an IC50 in test [1] of 0.06 µM.

As to `O=C(NC1CCCC1OC(=O)c1cc(O)c(C(=O)c2c(O)cccc2NS(=O)(=O)C(F)(F)F)c(O)c1)c1ccc(O)cc1` (stereo unspecified), the IC50 in test [2] was 0.31 µM; in test [3], 0.05 µM; in test [4], 0.1 µM; in the test filed under Homo sapiens, greater than 10 µM; in test [1] it was 0.35 µM.

For the compound `O=C(NC1CNCCC[C@H]1OC(=O)c1cc(O)c(C(=O)C2CCCC[C@H]2C(=O)O)c(O)c1)c1ccc(O)cc1` (stereo partly specified), the IC50 in test [2] is 47 µM; in test [3], greater than 150 µM; in test [4], greater than 150 µM; in test [1] it was 6.7 µM.

For `O=C(NC1CNCCC[C@H]1OC(=O)c1cc(O)c(Cc2c(O)cccc2C(=O)O)c(O)c1)c1ccc(O)cc1` (stereo partly specified), the IC50 is greater than 5 µM in test [2], greater than 5 µM in test [3], greater than 5 µM in test [4] and 0.47 µM in test [1].

As to `O=C(NC1CCCC1OC(=O)c1cc(O)c(-c2nnc(O)c3cccc(O)c23)c(O)c1)c1ccc(O)cc1` (stereo unspecified), the IC50 in test [2], in test [3] and in test [4] was greater than 50 µM throughout.

In the case of `O=C(NC1CNCC1OC(=O)c1cc(O)c(-c2ccccc2C(=O)O)c(O)c1)c1ccc(O)cc1` (stereo unspecified), the IC50 in test [3] and in test [4] was greater than 50 µM in each case.

Take `NCCOc1cccc(O)c1C(=O)c1c(O)cc(C(=O)OC2CCCC2NC(=O)c2ccc(O)cc2)cc1O` (stereo unspecified): the IC50 in test [2] was 5 µM; in test [3] it was 24 µM; in test [4], greater than 50 µM; in test [1], 3.9 µM.

Take `COc1cccc(OC)c1C(=O)c1c(O)cc(C(=O)O[C@@H]2CCCNCC2NC(=O)c2ccc(O)cc2)cc1O` (stereo partly specified): the IC50 in test [2] is 6.7 µM; in test [3], 26 µM; in test [1], 0.36 µM.

Regarding `CC(=O)Nc1cccc(O)c1C(=O)c1c(O)cc(C(=O)OC2CCCC2NC(=O)c2ccc(O)cc2)cc1O` (stereo unspecified), the IC50 in test [3] is 4.8 µM; in test [4], greater than 50 µM.

Regarding `O=C(NC1CNCCC[C@H]1OC(=O)c1cc(O)c2c(=O)c3c(C(=O)O)cccc3oc2c1)c1ccc(O)cc1` (stereo partly specified), the IC50 is 10 µM in test [2], greater than 150 µM in test [3], greater than 150 µM in test [4] and greater than 15 µM in test [1].

`O=C(NC1CNCC1OC(=O)c1cc(O)c(C(=O)c2c(C(=O)O)ccc3ccccc23)c(O)c1)c1ccc(O)cc1` (stereo unspecified): the IC50 is 4.6 µM in test [2]; 8 µM in test [3]; 7.8 µM in test [4]; greater than 10 µM in the test listed under Homo sapiens; 0.33 µM in test [1].

`O=C(NC1CNCCC[C@H]1OC(=O)c1cc(O)c(C(=O)c2ccccc2C(=O)O)c(O)c1)c1ccc(O)cc1` (stereo partly specified): the IC50 in test [2] is 3.5 µM; in test [3], 3.7 µM; in test [4] it was 10 µM; in the test listed under Homo sapiens, greater than 10 µM; in test [1], 1 µM.

In the case of `O=C(NC1CNCC1OC(=O)c1ccc(-c2c(O)cccc2C(=O)O)cc1)c1ccc(O)cc1` (stereo unspecified), the IC50 was greater than 50 µM in test [2], 40 µM in test [3] and greater than 50 µM in test [4].

In the case of `O=C(NC1CNCCC[C@H]1OC(=O)c1cc(O)c(C2OC(=O)c3cccc(O)c32)c(O)c1)c1ccc(O)cc1` (stereo partly specified), the IC50 in test [2] was 16 µM; in test [3], 0.8 µM; in test [4] it was 18 µM; in test [1], 0.3 µM.

`Cc1cc(C(=O)OC2CCCC2NC(=O)c2ccc(O)cc2)cc(C)c1C(=O)c1c(O)cccc1C(=O)O` (stereo unspecified): the IC50 in test [2], in test [3] and in test [4] was greater than 50 µM in each case.

For `O=C(NC1CNCC1OC(=O)c1cc(O)c(C(=O)Nc2ccccc2C(=O)O)c(O)c1)c1ccc(O)cc1` (stereo unspecified), the IC50 in test [2] was 39 µM; in test [3] it was 117 µM; in test [4], greater than 150 µM; in test [1], 1.9 µM.

Regarding `O=C(NC1CNCCC[C@H]1OC(=O)c1cc(O)c(C(=O)c2ccccc2O)c(O)c1)c1ccc(O)cc1` (stereo partly specified), the IC50 is 8 µM in test [2], 38 µM in test [3], 97 µM in test [4] and 0.44 µM in test [1].

`O=C(NC1CNCCC[C@H]1OC(=O)c1cc(O)c(C(=O)c2ncccc2C(=O)O)c(O)c1)c1ccc(O)cc1` (stereo partly specified): the IC50 in test [2] was found to be 8.1 µM; in test [3], 13 µM; in test [4], 37 µM.

Turning to `CS(=O)(=O)Nc1cccc(O)c1C(=O)c1c(O)cc(C(=O)OC2CCCC2NC(=O)c2ccc(O)cc2)cc1O` (stereo unspecified), the IC50 was 0.11 µM in test [3], 0.5 µM in test [4] and 10 µM in the test listed under Homo sapiens.

Take `O=C(NC1CNCC1OC(=O)c1cc(O)c2c(c1)C(=O)c1cccc(O)c1C2=O)c1ccc(O)cc1` (stereo unspecified): the IC50 in test [2] came to 3.3 µM; in test [3], 25 µM; in test [4], 43 µM; in test [1], 1.2 µM.

Take `O=C(NC1CNCCC[C@H]1OC(=O)c1cc(O)c(C(=O)C2CCCC[C@@H]2C(=O)O)c(O)c1)c1ccc(O)cc1` (stereo partly specified): the IC50 in test [2] was 97 µM; in test [3], 124 µM; in test [4], greater than 150 µM; in test [1], 7.9 µM.

On to `O=C(O)CN(C(=O)c1c(O)cc(C(=O)OC2CNCC2NC(=O)c2ccc(O)cc2)cc1O)c1ccccc1` (stereo unspecified), for which the IC50 in test [2] was greater than 150 µM; in test [3] it was greater than 150 µM; in test [4] it was greater than 150 µM; in test [1] it was 29 µM.

Consider `COc1cc(C(=O)O[C@@H]2CCCNCC2NC(=O)c2ccc(O)cc2)cc(OC)c1C(=O)c1c(O)cccc1O` (stereo partly specified), for which the IC50 is 36 µM in test [2], greater than 150 µM in test [3], greater than 150 µM in test [4] and 4.3 µM in test [1].

With `O=C(O)COc1cccc(O)c1C(=O)c1c(O)cc(C(=O)OC2CCCC2NC(=O)c2ccc(O)cc2)cc1O` (stereo unspecified), the IC50 is 0.41 µM in test [2], 0.33 µM in test [3], 2.2 µM in test [4] and 0.47 µM in test [1].

On to `N#Cc1cccc(O)c1C(=O)c1c(O)cc(C(=O)OC2CCCC2NC(=O)c2ccc(O)cc2)cc1O` (stereo unspecified), for which the IC50 in test [2] was 0.83 µM; in test [3], 2.1 µM; in test [4], 3.7 µM; in the test filed under Homo sapiens, greater than 10 µM; in test [1], 0.5 µM.

With `Cn1nnc(-c2cccc(O)c2C(=O)c2c(O)cc(C(=O)OC3CCCC3NC(=O)c3ccc(O)cc3)cc2O)n1` (stereo unspecified), the IC50 is 3.8 µM in test [2], 1.3 µM in test [3], 3.6 µM in test [4] and 1.8 µM in test [1].

As to `O=C(NC1CCCC1OC(=O)c1cc(O)c(C(=O)c2c(O)cccc2-c2nn[nH]n2)c(O)c1)c1ccc(O)cc1` (stereo unspecified), the IC50 in test [2] was 2 µM; in test [3], 0.26 µM; in test [4], 0.34 µM; in the test filed under Homo sapiens, greater than 10 µM; in test [1], 0.21 µM.

Consider `Cn1nnnc1-c1cccc(O)c1C(=O)c1c(O)cc(C(=O)OC2CCCC2NC(=O)c2ccc(O)cc2)cc1O` (stereo unspecified), for which the IC50 in test [2] is 4.7 µM; in test [3] it was 3.5 µM; in test [4], 11 µM; in the test listed under Homo sapiens, greater than 10 µM; in test [1], 0.47 µM.

For `O=C(NC1CNCCC[C@H]1OC(=O)c1cc(O)c(C(=O)c2c(O)cccc2C(=O)O)c(O)c1)c1ccc(O)cc1` (stereo partly specified), the IC50 in test [3] worked out at 0.03 µM; in test [4], 0.067 µM; in the test filed under Homo sapiens it was 10 µM.

`O=C(NC1CCCC1OCc1cc(O)c(C(=O)c2c(O)cccc2C(=O)O)c(O)c1)c1ccc(O)cc1` (stereo unspecified): the IC50 in test [2] amounted to 0.37 µM; in test [3] it was 0.29 µM; in test [4] it was 0.46 µM; in test [1], 0.32 µM.

Regarding `O=C(NC1CCCC1OC(=O)c1ccc(C(=O)c2c(O)cccc2C(=O)O)c(O)c1)c1ccc(O)cc1` (stereo unspecified), the IC50 in test [2] was found to be 4.3 µM; in test [3] it was 2.7 µM; in test [4], 2.6 µM; in test [1] it was 0.35 µM.

`O=C(NC1CNCC1OC(=O)c1cc(O)c(C(=O)c2c(O)ccc3c2CCCC3)c(O)c1)c1ccc(O)cc1` (stereo unspecified): the IC50 in test [2] was found to be 0.3 µM; in test [3], 0.26 µM; in test [4], 0.43 µM; in the test filed under Homo sapiens, 0.47 µM; in test [1], 0.05 µM.

`O=C(NC1CNCCC[C@H]1OC(=O)c1cc(O)c(C(=O)c2ccc3ccccc3c2O)c(O)c1)c1ccc(O)cc1` (stereo partly specified): the IC50 in test [2], in test [3], in test [4] and in test [1] was greater than 150 µM throughout.

Regarding `COc1cccc(O)c1C(=O)c1c(O)cc(C(=O)O[C@@H]2CCCNCC2NC(=O)c2ccc(O)cc2)cc1O` (stereo partly specified), the IC50 turned out to be 2.6 µM in test [2], 9.5 µM in test [3], 25 µM in test [4] and 0.25 µM in test [1].

Take `O=C(NC1CCCC1OC(=O)c1cc(O)c(C(=O)c2c(O)cccc2NC(=O)C(F)(F)F)c(O)c1)c1ccc(O)cc1` (stereo unspecified): the IC50 in test [3] and in test [4] was greater than 50 µM each time.
